From PubChem BioAssay AID2269 (The Scripps Research Institute Molecular Screening Center, 2010)
Calls of active or inactive are those of the source. The rule behind the calls is not given here.

Molecular target: Serine hydrolase RBBP9 (Homo sapiens) (UniProt O75884)
Assay: RBBP9 serine hydrolase inhibitors, late-stage follow-up, orthogonal assay, biochemical, gel-based ABPP, FP-rhodamine, powder samples (AID 2269)
Conditions: recombinant RBBP9, gel-based ABPP, FP-rhodamine labeling; at 20 µM; hits give high values
Outline: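 Material – recombinant RBBP9 protein · Signal – SDS-PAGE separation with in-gel fluorescence scanning · Doses – single compound concentration per test · Control set – DMSO vehicle control · Timing – compound 30 min at 25 °C, probe 45 min · Read-out basis – percent inhibition from integrated optical density of labeled bands · Reagent – fluorophosphonate-rhodamine activity-based probe, 75 nM final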

Sequence of Serine hydrolase RBBP9 (Homo sapiens) (O75884 whole entry, looked up): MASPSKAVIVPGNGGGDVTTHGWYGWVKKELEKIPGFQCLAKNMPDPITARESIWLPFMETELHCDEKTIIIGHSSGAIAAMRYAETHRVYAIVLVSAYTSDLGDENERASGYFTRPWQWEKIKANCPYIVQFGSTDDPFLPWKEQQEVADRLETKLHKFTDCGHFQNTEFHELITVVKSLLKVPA

| SMILES | inhibition |
| --- | --- |
| CC(=O)ON=C(C)c1cc(C(C)(C)C)cc2c1CCC2(C)C | 0% (inactive) |
| CC(=NOC(=O)c1ccc(S(=O)(=O)N2CCOCC2)cc1)c1cc2ccccc2o1 | 15% (inactive) |
| C/C(=N\OC(=O)c1ccccc1Cl)c1ccc(Br)cc1 | 0% (inactive) |
| CC1=CC(=NOC(=O)/C=C/c2ccccc2)C=C(C)C1=O | 78% |
| CC(=NOC(=O)c1ccc(-c2ccccc2)cc1)c1cccs1 | 0% (inactive) |
| CC(=NOC(=O)c1ccc(-c2cc(Cl)ccc2Cl)o1)c1ccccc1 | 0% (inactive) |
| COc1ccc(C(=O)O/N=C(\C)c2nccs2)cc1 | 60% |
| COc1ccc(C(=O)ON=C2C=C(C)C(=O)C(C)=C2)cc1 | 93% |
| N/C(Cc1cccs1)=N\OC(=O)C12CC3CC(CC(C3)C1)C2 | 6% (inactive) |
| C/C(=N\OC(=O)c1ccc(-c2ccccc2)cc1)c1nccs1 | 4% (inactive) |
| CC(=NOC(=O)c1c(-c2ccccc2Cl)noc1C)c1nccs1 | 17% (inactive) |
| C/C(=N\OC(=O)c1c(F)cccc1F)c1nccs1 | 66% |
| C/C(=N\OC(=O)C1CCCCC1)c1nccs1 | 91% |
| N/C(Cc1ccc(Cl)cc1)=N\OC(=O)C1CCCCC1 | 0% (inactive) |
| NC(=NOC(=O)C1CCCCC1)c1cccc([N+](=O)[O-])c1 | 5% (inactive) |
| C/C(=N\OC(=O)c1ccccc1O)c1cccs1 | 0% (inactive) |
| C/C(=N\OC(=O)c1ccc([N+](=O)[O-])cc1)c1nccs1 | 15% (inactive) |
| C/C(=N\OC(=O)c1ccc(Cl)cc1)c1nccs1 | 78% |
| C#CCCC(=O)O/N=C(\C)c1nccs1 | 42% (inactive) |

| SMILES | inhibition |
| --- | --- |
| COc1ccc(C(=O)O/N=C2\C=C(C)C(=O)C=C2C)cc1 | 76% |
| C/C(=N\OC(=O)c1c(-c2c(F)cccc2Cl)noc1C)c1nccs1 | 14% (inactive) |
| CC(C)=NOC(=O)c1cn(-c2ccccc2)nc1-c1ccc(F)cc1 | 0% (inactive) |
| COc1ccc(C(=O)ON=C2C(C)=CC(=O)C=C2C)cc1 | 48% (inactive) |
| NC(=O)C(=NOC(=O)c1ccccc1)c1nc(-c2ccc(Cl)cc2)cs1 | 57% |
| C/C(=N\OC(=O)c1ccccc1)c1nccs1 | 62% |
| C/C(=N\OC(=O)c1ccc(F)cc1)c1nccs1 | 76% |
| CC(=NOC(=O)c1cn(-c2ccccc2)nc1-c1ccc(Cl)cc1)c1ccccc1 | 10% (inactive) |
| C/C(=N\OC(=O)c1cccc(Cl)c1)c1nccs1 | 63% |
| CC(=O)O/N=C(\C)c1nccs1 | 0% (inactive) |
| NC(=O)C(=NOC(=O)c1ccccc1Cl)c1nc(-c2ccc(Br)cc2)cs1 | 0% (inactive) |
| C/C(=N\OC(=O)/C=C/c1ccccc1)c1nccs1 | 42% (inactive) |
| C/C(=N\OC(=O)c1ccc(I)cc1)c1nccs1 | 66% |
| CC(C)=NOC(=O)c1cn(-c2ccccc2)nc1-c1cccs1 | 0% (inactive) |
| C/C(=N\OC(=O)N1CCCCC1)c1nccs1 | 0% (inactive) |
| COc1ccc(/C(N)=N/OC(=O)C23CC4CC(CC(C4)C2)C3)cc1OC | 28% (inactive) |
| C/C(=N\OC(=O)c1ccccc1F)c1nccs1 | 64% |
| C/C(=N\OC(=O)c1cccc(C(F)(F)F)c1)c1nccs1 | 46% (inactive) |
